Measured values collected from several papers.
Target: Cholinesterase (BCHE, Homo sapiens, UniProt P06276)
Read-out: enzyme activity
Mode: inhibitor

| SMILES | assay | system | conditions | IC50 |
| --- | --- | --- | --- | --- |
| CC(C)(C)c1ccccc1OP(=O)(Oc1ccccc1C(C)(C)C)Oc1ccccc1C(C)(C)C | – | liver microsomes | – | > 20 µg/mL |
| C=CCn1c2cc(OC(=O)CCCN3CCN(Cc4ccccc4)CC3)ccc2c2ccnc(C)c21 | Ellman | – | – | 163 nM |
| CC(C)(C)c1ccc(OP(=O)(Oc2ccc(C(C)(C)C)cc2)Oc2ccc(C(C)(C)C)cc2)cc1 | – | liver microsomes | – | > 20 µg/mL |
| O=c1[nH]cc(CO)c(=O)[nH]1 | Ellman | – | – | 443 nM |
| C=CCn1c2cc(OC(=O)CCCCN3CCN(Cc4ccc(F)cc4)CC3)ccc2c2ccnc(C)c21 | Ellman | – | – | 584 nM |
| C#CCNc1nc(NCCCC2CCN(Cc3ccccc3)CC2)c(C#N)cc1C#N | Ellman | – | – | 1920 nM |
| CC(C)(C)c1cccc(OP(=O)(Oc2cccc(C(C)(C)C)c2)Oc2cccc(C(C)(C)C)c2)c1 | – | liver microsomes | – | > 20 µg/mL |
| Cc1ccc(S(=O)(=O)n2cc(Br)c(=O)[nH]c2=O)cc1 | Ellman | – | – | 137 nM |
| C[N+](C)(C)CCCCCCCCCC[N+](C)(C)C | – | – | – | 17400 nM |
| C=CCn1c2cc(OC(=O)CCCCN3CCN(Cc4ccc(C)cc4)CC3)ccc2c2ccnc(C)c21 | Ellman | – | – | 581 nM |
| C[C@@H]1CCCN1CCCCOc1ccc2occc(=O)c2c1 | Ellman | – | pH 7.4 | 48500 nM |
| Cc1cc(O)nc(O)n1 | Ellman | – | – | 368 nM |
| C=CCn1c2cc(OC(=O)CCCCCN3CCN(Cc4ccccc4)CC3)ccc2c2ccnc(C)c21 | Ellman | – | – | 464 nM |
